Source: ChEMBL document CHEMBL3817726, “Chemically Diverse Group I p21-Activated Kinase (PAK) Inhibitors Impart Acute Cardiovascular Toxicity with a Narrow Therapeutic Window” (J Med Chem, 2016)
Converted amounts (≈) assume the structure as drawn. Values belong to the molecule of their own block, whether it stands above or below them. The source made the active and inactive calls. The rule behind the calls is not given here.

Columns and labels:
Homo sapiens [1] = organism: Homo sapiens; experiment: Selectivity for human recombinant N-terminal 6-His-tagged PAK1 kinase domain (249 to 545 residues) over human recombinant PAK4 kinase domain
Homo sapiens [2] = organism: Homo sapiens; experiment: Selectivity for human recombinant N-terminal 6-His-tagged PAK1 kinase domain (249 to 545 residues) over LCK (unknown origin)
[3] = molecular target: Serine/threonine-protein kinase PAK 1 (Homo sapiens, UniProt Q13153); experiment: Inhibition of human recombinant N-terminal 6-His-tagged PAK1 kinase domain (249 to 545 residues) expressed in Escherichia coli BL21(DE3) assessed as phosphorylation of coumarin labeled FRET peptide substrate at Ser/Thr19 preincubated for 10 mins followed by ATP addition measured after 60 mins by Z'-LYTE assay
[4] = molecular target: Serine/threonine-protein kinase PAK 1/PAK 2 (Homo sapiens, UniProt Q13177+Q13153); experiment: Inhibition of PAK1/2 in human EBC1 cells assessed as phosphorylation of MEK1 at serine 298 after 2 hrs by HTRF assay; type: cell-based
[5] = Efflux ratio of permeability across basolateral to apical side over apical to basolateral side in MDCK cells at 10 uM after 60 mins; type: ADME, cell-based, Canis lupus familiaris; conditions: dog
[6] = Kinetic solubility of the compound at pH 7.4; type: physicochemical; conditions: buffer, read-out: Kinetic_solubility
[7] = Lipophilicity, log D of the compound at pH 7.4; type: physicochemical; conditions: buffer
[8] = Apparent permeability across apical to basolateral side in MDCK cells at 10 uM after 60 mins; type: ADME, cell-based, Canis lupus familiaris; conditions: dog
[9] = Apparent permeability across basolateral to apical side in MDCK cells at 10 uM after 60 mins; type: ADME, cell-based, Canis lupus familiaris; conditions: dog
[10] = molecular target: Sodium channel protein type 1 subunit alpha (Homo sapiens) (UniProt P35498); experiment: Inhibition of human Nav1.1 assessed as tonic block of sodium current at 1 to 10 uM treated for 3 mins by automatic parallel patch clamp method
[11] = molecular target: Serine/threonine-protein kinase 25 (Homo sapiens) (UniProt O00506); conditions: 0.1 uM
Heart [12] = experiment: Cardiotoxicity in Langendorff perfused Sprague-Dawley rat heart assessed as decrease in dP/dt maximum at 1.5 to 15 uM treated for 15 mins; type: toxicity, tissue-based; conditions: 0.25 h
How it was run: (§1)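 Hearts from Sprague Dawley rats were perfused in a Langendorff preparation and paced via the right atrium at 10-15% above the intrinsic heart rate. Each heart received increasing concentrations of 0, 0.5, 1.5, 5 and 15 µM, for 15 min at each level (n=5). Hemodynamic and electrocardiographic parameters were recorded throughout.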

Heart [13] = experiment: Cardiotoxicity in Langendorff perfused Sprague-Dawley rat heart assessed as increase in PR interval at 5 uM treated for 15 mins; type: toxicity, tissue-based; conditions: 0.25 h; how it was run: as §1
Heart [14] = experiment: Cardiotoxicity in Langendorff perfused Sprague-Dawley rat heart assessed as loss of 1:1 atrioventricular conduction at 5 to 15 uM treated for 15 mins; type: toxicity, tissue-based; conditions: 0.25 h; how it was run: as §1
Heart [15] = experiment: Cardiotoxicity in Langendorff perfused Sprague-Dawley rat heart assessed as increase in PR interval at 15 uM treated for 15 mins; type: toxicity, tissue-based; conditions: 0.25 h; how it was run: as §1
MDR1 = experiment: Permeability across apical to basolateral side in MDCK cells expressing MDR1; type: ADME, cell-based, Canis lupus familiaris; conditions: dog, read-out: permeability
[16] = molecular target: Voltage-dependent T-type calcium channel subunit alpha-1H (Homo sapiens) (UniProt O95180); experiment: Inhibition of human Cav3.2 expressed in HEK293 cells at 1 to 10 uM treated for 3 mins by automatic parallel patch clamp method; type: cell-based
[17] = molecular target: 5-hydroxytryptamine receptor 4 (Homo sapiens) (UniProt Q13639); conditions: CHO, 10 uM
Heart [18] = experiment: Cardiotoxicity in Langendorff perfused Sprague-Dawley rat heart assessed as decrease in dP/dtmax/P at 40 mmHg at 1.5 to 15 uM treated for 15 mins; type: toxicity, tissue-based; conditions: 0.25 h; how it was run: as §1
[19] = molecular target: T1, Sodium channel protein type 5 subunit alpha (Homo sapiens, UniProt Q14524); experiment: Inhibition of human Nav1.5 expressed in CHO cells assessed as tonic block of sodium current at 1 to 10 uM treated for 3 mins by automatic parallel patch clamp method; type: cell-based; conditions: 0.05 h
[20] = molecular target: Sodium/potassium-transporting ATPase (Homo sapiens) (UniProt P05023+P14415+P05026+P50993+P54709+P13637+Q13733+P54710); conditions: 30 uM
Rattus norvegicus = organism: Rattus norvegicus; conditions: Cerebral cortex, 10 uM
[21] = molecular target: Sodium channel protein type 1 subunit alpha (Homo sapiens) (UniProt P35498); experiment: Inhibition of human Nav1.1 assessed as phasic block of sodium current at 1 to 10 uM treated for 3 mins by automatic parallel patch clamp method
[22] = molecular target: 5-hydroxytryptamine receptor 2B (Homo sapiens) (UniProt P41595); conditions: CHO, 10 uM
Heart [23] = experiment: Cardiotoxicity in Langendorff perfused Sprague-Dawley rat heart assessed as decrease in dP/dt minimum at 1.5 to 15 uM treated for 15 mins; type: toxicity, tissue-based; conditions: 0.25 h; how it was run: as §1
[24] = Antitumor activity against human MDA-MB-175 cells xenografted in mouse assessed as tumor growth inhibition at 25 mg/kg, po bid relative to control; type: functional; conditions: read-out: TGI
Heart [25] = experiment: Cardiotoxicity in Langendorff perfused Sprague-Dawley rat heart assessed as increase in left ventricular systolic pressure at 1.5 to 15 uM treated for 15 mins; type: toxicity, tissue-based; conditions: 0.25 h; how it was run: as §1
[26] = Fraction unbound in mouse plasma at 30 to 60 mg/kg, po; type: ADME, organism-based
[27] = molecular target: Serine/threonine-protein kinase 24 (Homo sapiens) (UniProt Q9Y6E0); conditions: 0.1 uM
[28] = molecular target: Serine/threonine-protein kinase 26 (Homo sapiens) (UniProt Q9P289); conditions: 0.1 uM
[29] = molecular target: 5-hydroxytryptamine receptor 2A (Homo sapiens) (UniProt P28223); conditions: HEK293, 10 uM
Mus musculus [30] = experiment: In vivo inhibition of PAK1/2 in human NCI-H292 cells xenografted in mouse assessed as phosphorylation of MEK1 at serine 298 at 25 mg/kg, po bid; type: functional, organism-based
Homo sapiens [31] = organism: Homo sapiens; experiment: Inhibition of Na+/Ca2+ ATPase (unknown origin) at 30 uM
Mus musculus [32] = experiment: fCmax associated with acute adverse effect in mouse at 30 to 60 mg/kg, po; type: ADME, organism-based; conditions: in vivo
How it was run: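 Mouse tolerability studies at multiple doses, oral or intraperitoneal. Minimum unbound plasma concentration associated with adverse effects (total Cmax converted to unbound) compared with IC50 for inhibition of MEK1 S298 phosphorylation in cells.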

Heart [33] = experiment: Cardiotoxicity in Langendorff perfused Sprague-Dawley rat heart assessed as ventricular fibrillation at 5 uM treated for 15 mins; type: toxicity, tissue-based; conditions: 0.25 h; how it was run: as §1
Heart [34] = experiment: Cardiotoxicity in Langendorff perfused Sprague-Dawley rat heart assessed as increase in left ventricular end diastolic pressure at 1.5 to 15 uM treated for 15 mins; type: toxicity, tissue-based; conditions: 0.25 h; how it was run: as §1
[35] = molecular target: Voltage-gated inwardly rectifying potassium channel KCNH2 (Homo sapiens, UniProt Q12809); experiment: Inhibition of human ERG expressed in mammalian cells treated for 3 mins by automatic parallel patch clamp method; type: cell-based; conditions: 0.05 h
Heart [36] = experiment: Cardiotoxicity in Langendorff perfused Sprague-Dawley rat heart assessed as decrease in dP/dtmax/P at 1.5 to 15 uM treated for 15 mins; type: toxicity, tissue-based; conditions: 0.25 h; how it was run: as §1
[37] = Cmax associated with acute adverse effect in mouse at 30 to 60 mg/kg, po; type: ADME, organism-based; conditions: in vivo
How it was run: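 Mouse tolerability studies tested multiple doses, given orally or intraperitoneally. Plasma drug concentrations were measured, including at a 15 min time point. The minimum concentration associated with adverse clinical signs or death was taken as the adverse Cmax and was converted to an unbound value.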

[38] = molecular target: 5-hydroxytryptamine receptor 1B (Rattus norvegicus) (UniProt P28564); conditions: Cerebral cortex, 10 uM
[39] = molecular target: Serine/threonine-protein kinase PAK 3 (Homo sapiens) (UniProt O75914); conditions: 0.1 uM
Heart [40] = experiment: Cardiotoxicity in Langendorff perfused Sprague-Dawley rat heart assessed as increase in coronary perfusion pressure at 1.5 to 15 uM treated for 15 mins; type: toxicity, tissue-based; conditions: 0.25 h; how it was run: as §1
NCI-H292 = experiment: Antitumor activity against human NCI-H292 cells xenografted in mouse assessed as tumor growth inhibition at 25 mg/kg, po bid relative to control; type: functional; conditions: read-out: TGI
[41] = molecular target: Tyrosine-protein kinase Lck (Homo sapiens) (UniProt P06239); conditions: 0.1 uM
Heart [42] = experiment: Cardiotoxicity in Langendorff perfused Sprague-Dawley rat heart assessed as decrease in left ventricular developed pressure at 1.5 to 15 uM treated for 15 mins; type: toxicity, tissue-based; conditions: 0.25 h; how it was run: as §1
[43] = molecular target: T1, Sodium channel protein type 5 subunit alpha; experiment: Inhibition of human Nav1.5 expressed in CHO cells assessed as phasic block of sodium current at 1 to 10 uM treated for 3 mins by automatic parallel patch clamp method; type: cell-based; conditions: 0.05 h

Chain of Serine/threonine-protein kinase PAK 1 (Q13153 whole entry, the tested form may be a part): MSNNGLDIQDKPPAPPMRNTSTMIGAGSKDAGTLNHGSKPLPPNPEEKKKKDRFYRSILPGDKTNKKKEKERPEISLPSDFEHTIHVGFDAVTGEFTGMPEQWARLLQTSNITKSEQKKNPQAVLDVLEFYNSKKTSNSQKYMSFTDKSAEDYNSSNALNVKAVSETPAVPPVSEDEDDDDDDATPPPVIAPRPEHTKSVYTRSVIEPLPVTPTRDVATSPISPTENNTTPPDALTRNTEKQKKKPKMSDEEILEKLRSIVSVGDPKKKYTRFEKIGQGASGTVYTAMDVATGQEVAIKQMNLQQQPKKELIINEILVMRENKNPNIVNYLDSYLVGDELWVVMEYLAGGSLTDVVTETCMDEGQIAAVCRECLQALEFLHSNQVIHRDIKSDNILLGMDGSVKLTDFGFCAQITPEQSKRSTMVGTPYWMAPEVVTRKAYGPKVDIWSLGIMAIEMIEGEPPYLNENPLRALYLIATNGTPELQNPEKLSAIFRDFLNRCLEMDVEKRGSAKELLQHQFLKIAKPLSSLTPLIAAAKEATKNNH
T1 sequence (Q14524 whole entry): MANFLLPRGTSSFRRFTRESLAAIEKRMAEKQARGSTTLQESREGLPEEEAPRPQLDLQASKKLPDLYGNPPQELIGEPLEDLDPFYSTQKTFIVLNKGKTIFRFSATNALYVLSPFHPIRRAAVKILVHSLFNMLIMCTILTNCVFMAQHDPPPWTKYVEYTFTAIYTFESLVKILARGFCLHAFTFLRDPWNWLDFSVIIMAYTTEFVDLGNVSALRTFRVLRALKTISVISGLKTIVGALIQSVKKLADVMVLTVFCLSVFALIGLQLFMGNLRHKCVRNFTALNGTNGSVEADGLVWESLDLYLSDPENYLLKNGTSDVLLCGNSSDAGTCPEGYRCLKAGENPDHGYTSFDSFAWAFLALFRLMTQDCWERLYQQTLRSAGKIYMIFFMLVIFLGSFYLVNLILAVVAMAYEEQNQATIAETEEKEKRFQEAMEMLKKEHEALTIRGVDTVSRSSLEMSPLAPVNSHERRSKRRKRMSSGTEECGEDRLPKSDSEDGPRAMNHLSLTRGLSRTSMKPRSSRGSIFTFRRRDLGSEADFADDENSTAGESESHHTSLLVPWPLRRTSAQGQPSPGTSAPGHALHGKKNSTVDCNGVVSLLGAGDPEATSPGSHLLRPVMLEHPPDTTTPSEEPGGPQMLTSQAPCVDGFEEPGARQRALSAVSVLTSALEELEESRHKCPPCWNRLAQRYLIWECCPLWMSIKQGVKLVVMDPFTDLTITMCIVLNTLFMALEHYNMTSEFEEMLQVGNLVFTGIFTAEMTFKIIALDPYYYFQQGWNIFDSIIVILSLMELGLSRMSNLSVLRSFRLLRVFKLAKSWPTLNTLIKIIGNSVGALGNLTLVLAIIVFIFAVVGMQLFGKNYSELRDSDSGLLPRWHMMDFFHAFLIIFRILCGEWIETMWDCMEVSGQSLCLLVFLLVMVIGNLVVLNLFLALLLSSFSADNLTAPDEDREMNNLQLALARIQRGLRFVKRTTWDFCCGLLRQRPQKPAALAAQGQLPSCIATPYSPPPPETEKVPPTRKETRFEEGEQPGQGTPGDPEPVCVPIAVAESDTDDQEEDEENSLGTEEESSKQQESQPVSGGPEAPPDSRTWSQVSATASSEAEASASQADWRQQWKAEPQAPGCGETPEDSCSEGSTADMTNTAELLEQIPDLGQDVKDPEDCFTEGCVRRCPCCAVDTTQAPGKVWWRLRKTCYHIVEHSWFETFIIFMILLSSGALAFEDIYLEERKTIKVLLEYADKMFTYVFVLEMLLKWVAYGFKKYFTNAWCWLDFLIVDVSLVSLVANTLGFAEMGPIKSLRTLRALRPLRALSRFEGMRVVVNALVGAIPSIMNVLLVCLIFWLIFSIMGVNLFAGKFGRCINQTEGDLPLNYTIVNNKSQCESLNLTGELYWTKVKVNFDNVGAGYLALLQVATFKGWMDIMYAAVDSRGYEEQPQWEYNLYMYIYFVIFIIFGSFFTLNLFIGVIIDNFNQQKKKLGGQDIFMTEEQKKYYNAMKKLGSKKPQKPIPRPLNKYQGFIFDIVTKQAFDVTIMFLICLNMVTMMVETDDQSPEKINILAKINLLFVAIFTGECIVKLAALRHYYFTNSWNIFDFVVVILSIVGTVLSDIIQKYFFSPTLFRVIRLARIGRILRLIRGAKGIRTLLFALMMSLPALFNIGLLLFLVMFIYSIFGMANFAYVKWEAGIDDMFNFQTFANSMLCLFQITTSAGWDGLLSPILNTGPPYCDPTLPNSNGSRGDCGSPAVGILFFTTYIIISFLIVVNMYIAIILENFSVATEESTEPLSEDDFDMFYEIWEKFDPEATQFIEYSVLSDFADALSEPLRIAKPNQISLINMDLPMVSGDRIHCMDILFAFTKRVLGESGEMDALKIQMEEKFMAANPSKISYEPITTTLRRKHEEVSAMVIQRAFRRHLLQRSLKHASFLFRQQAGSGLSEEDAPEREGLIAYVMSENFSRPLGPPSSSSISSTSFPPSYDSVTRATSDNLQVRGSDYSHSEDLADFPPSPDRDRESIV
Chain of 5-hydroxytryptamine receptor 4 (Homo sapiens) (Q13639 whole entry, the tested form may be a part): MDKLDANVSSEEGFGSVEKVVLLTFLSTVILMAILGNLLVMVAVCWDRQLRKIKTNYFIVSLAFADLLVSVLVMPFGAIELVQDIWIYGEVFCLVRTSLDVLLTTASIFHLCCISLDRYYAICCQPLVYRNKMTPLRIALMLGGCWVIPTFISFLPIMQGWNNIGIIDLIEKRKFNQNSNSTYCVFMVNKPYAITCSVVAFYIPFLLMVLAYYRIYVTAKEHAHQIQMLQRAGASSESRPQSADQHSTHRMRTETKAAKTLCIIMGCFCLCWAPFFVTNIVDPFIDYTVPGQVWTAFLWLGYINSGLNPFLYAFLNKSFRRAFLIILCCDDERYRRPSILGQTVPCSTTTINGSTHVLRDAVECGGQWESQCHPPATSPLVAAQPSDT
Chain of 5-hydroxytryptamine receptor 2A (Homo sapiens) (P28223 whole entry): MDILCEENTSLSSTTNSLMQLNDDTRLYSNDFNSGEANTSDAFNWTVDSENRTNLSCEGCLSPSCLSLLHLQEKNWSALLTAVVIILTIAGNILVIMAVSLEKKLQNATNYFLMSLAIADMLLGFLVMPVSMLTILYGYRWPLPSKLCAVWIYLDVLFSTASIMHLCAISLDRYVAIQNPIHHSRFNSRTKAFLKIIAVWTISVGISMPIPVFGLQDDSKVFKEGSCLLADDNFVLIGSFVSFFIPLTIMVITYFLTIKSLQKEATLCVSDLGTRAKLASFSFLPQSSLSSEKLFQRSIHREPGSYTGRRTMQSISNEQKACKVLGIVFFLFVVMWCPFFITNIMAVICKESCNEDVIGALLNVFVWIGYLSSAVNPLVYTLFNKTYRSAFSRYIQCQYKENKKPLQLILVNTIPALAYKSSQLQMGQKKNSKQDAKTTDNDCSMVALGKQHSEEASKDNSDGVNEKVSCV
Chain of Voltage-gated inwardly rectifying potassium channel KCNH2 (Q12809 whole entry, the tested form may be a part): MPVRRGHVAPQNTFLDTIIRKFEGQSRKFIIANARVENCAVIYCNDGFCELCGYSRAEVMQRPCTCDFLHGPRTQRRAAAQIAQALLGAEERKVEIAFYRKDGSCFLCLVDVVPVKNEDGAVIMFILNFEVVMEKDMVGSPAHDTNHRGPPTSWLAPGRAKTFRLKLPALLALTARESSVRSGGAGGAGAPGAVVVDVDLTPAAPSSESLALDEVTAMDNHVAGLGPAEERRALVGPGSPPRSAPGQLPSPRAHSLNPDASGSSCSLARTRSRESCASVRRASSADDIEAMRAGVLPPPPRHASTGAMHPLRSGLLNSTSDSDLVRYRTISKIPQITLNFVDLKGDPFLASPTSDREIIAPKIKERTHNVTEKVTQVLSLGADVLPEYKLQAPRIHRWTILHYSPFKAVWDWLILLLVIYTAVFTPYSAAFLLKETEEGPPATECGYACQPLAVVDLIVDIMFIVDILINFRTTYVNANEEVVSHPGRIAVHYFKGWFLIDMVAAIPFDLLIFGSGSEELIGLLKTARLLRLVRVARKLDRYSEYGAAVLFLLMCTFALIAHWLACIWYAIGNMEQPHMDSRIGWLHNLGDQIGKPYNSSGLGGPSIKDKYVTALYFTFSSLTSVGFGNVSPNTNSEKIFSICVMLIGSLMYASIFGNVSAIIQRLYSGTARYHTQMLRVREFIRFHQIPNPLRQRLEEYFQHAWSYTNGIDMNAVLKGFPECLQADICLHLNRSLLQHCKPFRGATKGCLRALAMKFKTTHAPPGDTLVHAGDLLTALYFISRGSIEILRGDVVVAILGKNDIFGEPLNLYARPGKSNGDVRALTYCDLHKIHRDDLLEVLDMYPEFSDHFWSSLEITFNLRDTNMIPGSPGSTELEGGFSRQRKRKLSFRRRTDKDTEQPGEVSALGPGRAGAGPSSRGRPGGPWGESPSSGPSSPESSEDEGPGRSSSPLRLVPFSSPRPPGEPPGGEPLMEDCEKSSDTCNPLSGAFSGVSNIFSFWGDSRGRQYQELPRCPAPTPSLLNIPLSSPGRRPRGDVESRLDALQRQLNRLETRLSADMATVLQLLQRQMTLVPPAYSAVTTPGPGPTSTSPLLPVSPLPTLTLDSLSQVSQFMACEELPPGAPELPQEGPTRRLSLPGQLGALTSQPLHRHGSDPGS
Chain of Tyrosine-protein kinase Lck (Homo sapiens) (P06239 2-509 limits assumed): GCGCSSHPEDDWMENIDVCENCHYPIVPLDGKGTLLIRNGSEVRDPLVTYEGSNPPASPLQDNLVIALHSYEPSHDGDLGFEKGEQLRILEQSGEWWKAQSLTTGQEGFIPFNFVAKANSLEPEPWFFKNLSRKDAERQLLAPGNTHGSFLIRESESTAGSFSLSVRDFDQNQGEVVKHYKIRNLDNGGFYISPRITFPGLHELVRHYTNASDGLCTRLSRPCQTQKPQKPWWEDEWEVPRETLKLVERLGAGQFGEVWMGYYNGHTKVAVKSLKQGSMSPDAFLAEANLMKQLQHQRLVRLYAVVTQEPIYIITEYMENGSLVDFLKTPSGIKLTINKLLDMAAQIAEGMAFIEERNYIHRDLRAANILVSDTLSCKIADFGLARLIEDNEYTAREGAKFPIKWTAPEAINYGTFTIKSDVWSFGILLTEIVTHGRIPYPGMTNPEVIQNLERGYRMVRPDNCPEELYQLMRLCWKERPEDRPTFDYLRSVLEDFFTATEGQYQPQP

Structure (SMILES): COCCn1c(=O)c(-c2ccc(-n3cccc(C)c3=O)cc2Cl)cc2cnc(NC3COC3)nc21
- Selectivity ratio (Homo sapiens [2]): 158
- IC50 [4]: 290 nM
- efflux ratio at 1 h, 10 µM [5]: 2
- solubility kinetic [6]: 38 µM (≈ 18.8 µg/mL)
- logD [7]: 1.9
- Ki [3]: 5.9 nM
- Papp A→B at 1 h, 10 µM [8]: 7.6 ×10⁻⁶ cm/s

Structure (SMILES): CCn1c(=O)c(-c2ccc(-n3cccc(C)c3=O)cc2Cl)cc2cnc(NC)nc21
- Selectivity ratio (Homo sapiens [2]): 53
- IC50 [4]: 340 nM
- efflux ratio at 1 h, 10 µM [5]: 0.4
- solubility kinetic [6]: 2.5 µM (≈ 1.05 µg/mL)
- logD [7]: 2.1
- Ki [3]: 8 nM
- Papp A→B at 1 h, 10 µM [8]: 28 ×10⁻⁶ cm/s

Structure (SMILES): CNc1ncc2cc(-c3ccc(-c4cccc(C)n4)cc3Cl)c(=O)n(C[C@H]3OC[C@H](N)CO3)c2n1
- inhibition [10]: inactive
- inhibition [11]: > 75%
- Activity (Heart [12]): Toxic
- Activity (Heart [13]): 37%
- Activity (Heart [14]): Toxic
- Activity (Heart [15]): 34%
- Papp A→B (MDR1): 0.3 ×10⁻⁶ cm/s
- inhibition [16]: inactive
- inhibition [17]: > 75%
- Activity (Heart [18]): Toxic
- inhibition (INH) [19]: Not Active
- inhibition [20]: inactive
- inhibition (Rattus norvegicus): > 75%
- inhibition [21]: inactive
- inhibition [22]: > 75%
- Activity (Heart [23]): Toxic
- inhibition in vivo at 25 mg/kg [24]: 60%
- Activity (Heart [25]): Toxic
- fraction unbound [26]: 0.003
- inhibition [27]: > 75%
- inhibition [28]: > 75%
- inhibition [29]: > 75%
- inhibition (Mus musculus [30]): Active
- inhibition (Homo sapiens [31]): inactive
- fCmax (Mus musculus [32]): 0.16 µM
- Activity (Heart [33]): Toxic
- Activity (Heart [34]): Toxic
- inhibition (INH) [35]: Not Active
- Activity (Heart [36]): Toxic
- Cmax [37]: 55 µM
- inhibition [38]: > 75%
- inhibition [39]: > 75%
- Activity (Heart [40]): 64%
- inhibition in vivo at 25 mg/kg (NCI-H292): 60%
- inhibition [41]: > 75%
- Activity (Heart [42]): Toxic
- inhibition (INH) [43]: Not Active

Structure (SMILES): Cc1nccn(-c2ccc(-c3cc4cnc(NC5COC5)nc4n(CC4CCNCC4(F)F)c3=O)c(Cl)c2)c1=O (single isomer, unassigned; enantiomer 2)
- Ki [3]: 12 nM

Structure (SMILES): CNc1ncc2cc(-c3ccc(-n4cccc(C)c4=O)cc3Cl)c(=O)n(CCOC3CN(C)C3)c2n1
- Selectivity ratio (Homo sapiens [2]): 86
- IC50 [4]: 88 nM
- efflux ratio at 1 h, 10 µM [5]: 26
- solubility kinetic [6]: 71 µM (≈ 36 µg/mL)
- logD [7]: 0.63
- Ki [3]: 4.4 nM
- Papp A→B at 1 h, 10 µM [8]: 0.2 ×10⁻⁶ cm/s

The next lines start with the values.

- Selectivity ratio (Homo sapiens [1]): > 443
- Selectivity ratio (Homo sapiens [2]): 282
- Ki [3]: 6.7 nM
Structure (SMILES): CNc1ncc2cc(-c3ccc(-n4cncc(C)c4=O)cc3Cl)c(=O)n(CCCN)c2n1

- Selectivity ratio (Homo sapiens [2]): 56
- IC50 [4]: 460 nM
- efflux ratio at 1 h, 10 µM [5]: 1.8
- solubility kinetic [6]: 51 µM (≈ 24.8 µg/mL)
- Papp B→A at 1 h, 10 µM [9]: 15.4 ×10⁻⁶ cm/s
- logD [7]: 1.8
- Ki [3]: 9 nM
- Papp A→B at 1 h, 10 µM [8]: 8.4 ×10⁻⁶ cm/s
Structure (SMILES): CNc1ncc2cc(-c3ccc(-n4cccc(C)c4=O)cc3Cl)c(=O)n(CC(F)(F)CN)c2n1

- Selectivity ratio (Homo sapiens [1]): > 52
- Selectivity ratio (Homo sapiens [2]): 10
Structure (SMILES): CNc1ncc2cc(-c3ccc(N4CCN(C)C4=O)cc3Cl)c(=O)n(CCCN)c2n1

- Selectivity ratio (Homo sapiens [1]): > 33
- Selectivity ratio (Homo sapiens [2]): 25
- Ki [3]: 89 nM
Structure (SMILES): CNc1ncc2cc(-c3ccc(N4CCCC4=O)cc3Cl)c(=O)n(CCCN)c2n1
